Measured values published in PubChem BioAssay AID1258 (University of Pittsburgh Molecular Library Screening Center, 2008).
Screen size: about 1,100 compounds; about 150 (14%) were called active. Inconclusive results (about 1%) are left out.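 Rule for the calls: active = inhibition above about 50% in both repeat tests (limit read from the data); inconclusive = one repeat under the set limit, the other over it; inactive = both repeats under the set limit.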 A selection follows.

assay: antileishmanial activity against promastigotes – 1 µM repeat of primary hits, confirmation (AID 1258); conditions: L. major promastigote growth, resazurin fluorescence, 48 h; at 1 µM; hits give high values
In short: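 System: Leishmania major promastigotes, whole-parasite viability assay; Quantity: 5,000 promastigotes per well; Buffer or medium: medium 199 plus 10% heat-inactivated FBS; Compound: 1 µM single concentration; Incubation: 44 h compound exposure, 4 h dye incubation, 28 °C; Read-out: promastigote viability inhibition; Controls: DMSO high/low controls plus tamoxifen reference.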

inhibition, inactive:
N#C/C=C\Oc1ccc(Cl)cc1N -12.9%
CN(C)c1ccc(/C=N\S(=O)(=O)c2ccccc2)cc1 -0.93%
Cc1nc([N+](=O)[O-])nn1C12CC3CC(CC(Br)(C3)C1)C2 38.5%
Cn1c(-c2sc3cc(C(F)(F)F)cnc3c2-c2ccccc2)n[nH]c1=S -17.6%
Cc1nn(-c2ccccc2)c2sc(C(=O)N(Cc3ccco3)C(C)C(=O)NC(C)(C)C)cc12 (stereo not given) -6.73%
Cc1nnc(-c2ccc(Oc3ccc(C)c(C)c3)c([N+](=O)[O-])c2)o1 -11.1%
O=C(Nc1ccc2ccccc2c1)Nc1ccc2snnc2c1 -30.1%
CCc1ccc(-c2nn(-c3ccccc3)cc2CSC(=N)N)cc1 46.8%
CN(C)Cc1ccccc1C1(O)c2ccccc2CSc2ccccc21 (stereo not given) -1.45%
CC(=O)NC1C(Oc2ccc(C)cc2)OC2COC(c3ccco3)OC2C1O (stereo not given) -11.1%
CC12CCC(C(=O)N(NC(=O)c3ccccc3O)C1=O)C2(C)C (stereo not given) -15.5%
O=C(/C=C/Sc1ncn[nH]1)c1ccc(Cl)cc1 29.4%
CN(C)c1ccc(/C=C2\NC(=S)N(Cc3ccccc3)C2=O)cc1 -11.8%
O=C(NC(Cc1c[nH]c2ccccc12)C(=O)N/N=C/c1ccc(Br)cc1)c1cccs1 (stereo not given) -12.7%
CCOC(=O)C1=C(CC)Nc2ccccc2N=C1NC(=O)c1cccc(S(=O)(=O)N2CCCC2)c1 -9.84%
COC(=O)C1=C(C)N(c2ccc(C)cc2)/C(=C/c2ccc(O)cc2)C1=O 8.89%
Cc1nn(CC2CC2)c(=O)n1N(C)c1ncc(C(F)(F)F)cc1Cl -15.7%
Cc1cccc(-n2c(N)cc(=O)nc2SC(C)C(=O)NC2CCCCC2)c1 (stereo not given) 29.9%
CCOC(=O)/C(N=Nc1cc(C(=O)O)cc(C(=O)O)c1)=C(\O)CCl -4.13%
C=CCNc1nnc(SCC(=O)N2CCCCC2)c2ccccc12 -6.19%
N#Cc1ccccc1-n1c(N)c(C(=O)N2CCCC2)sc1=S -0.236%
Cc1ccc(CN(N=Nc2nonc2N)c2nonc2N)c(C)c1 -2.38%
CCc1nc(C)cn1S(=O)(=O)c1cc(OC)c(C)cc1C 0.254%
CCOC(=O)N1CCN(C(c2cccnc2)c2ccc3cccnc3c2O)CC1 (stereo not given) -7.1%
CS(=O)(=O)Nc1cccc(C2=NN(S(=O)(=O)c3ccccc3)C(c3cccs3)C2)c1 (stereo not given) -8.88%
